Data reported in ChEMBL document CHEMBL2146377, “Rational design of 4-aryl-1,2,3-triazoles for indoleamine 2,3-dioxygenase 1 inhibition” (J Med Chem, 2012).
Active and inactive are the calls of the source. The calls are words filed in the database; no cut-off is given here.

How the values were obtained:
physchem = details: pH 2
[1] = molecular target: T1, Indoleamine 2,3-dioxygenase 1 (Homo sapiens, UniProt P14902); test: Inhibition of human IDO1 transfected in mouse P815B clone-6 cells by HPLC analysis; type: cell-based
Target sequence in this assay (P14902 whole entry): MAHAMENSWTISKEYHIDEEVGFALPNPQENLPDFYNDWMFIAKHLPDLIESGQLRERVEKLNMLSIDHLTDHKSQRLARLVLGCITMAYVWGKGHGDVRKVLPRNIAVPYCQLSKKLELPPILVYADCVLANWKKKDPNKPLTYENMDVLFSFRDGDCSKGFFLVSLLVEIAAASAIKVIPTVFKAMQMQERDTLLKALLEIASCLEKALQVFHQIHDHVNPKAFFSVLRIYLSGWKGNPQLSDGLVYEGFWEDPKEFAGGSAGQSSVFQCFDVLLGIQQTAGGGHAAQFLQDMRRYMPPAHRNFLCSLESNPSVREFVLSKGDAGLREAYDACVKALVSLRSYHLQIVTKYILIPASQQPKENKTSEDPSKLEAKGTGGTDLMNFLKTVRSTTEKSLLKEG

[2] = molecular target: T1, Indoleamine 2,3-dioxygenase 1; test: Inhibition of human IDO1 transfected in HEK293 clone 6 cells by HPLC analysis; type: cell-based
Target sequence in this assay (P14902 whole entry, looked up): as the sequence (P14902 whole entry) above

[3] = molecular target: Indoleamine 2,3-dioxygenase 1 (Mus musculus, UniProt P28776); test: Inhibition of mouse IDO1 in P815 clone 6 cells by HPLC analysis; type: cell-based
Chain of Indoleamine 2,3-dioxygenase 1 (Mus musculus, UniProt P28776) (P28776 whole entry): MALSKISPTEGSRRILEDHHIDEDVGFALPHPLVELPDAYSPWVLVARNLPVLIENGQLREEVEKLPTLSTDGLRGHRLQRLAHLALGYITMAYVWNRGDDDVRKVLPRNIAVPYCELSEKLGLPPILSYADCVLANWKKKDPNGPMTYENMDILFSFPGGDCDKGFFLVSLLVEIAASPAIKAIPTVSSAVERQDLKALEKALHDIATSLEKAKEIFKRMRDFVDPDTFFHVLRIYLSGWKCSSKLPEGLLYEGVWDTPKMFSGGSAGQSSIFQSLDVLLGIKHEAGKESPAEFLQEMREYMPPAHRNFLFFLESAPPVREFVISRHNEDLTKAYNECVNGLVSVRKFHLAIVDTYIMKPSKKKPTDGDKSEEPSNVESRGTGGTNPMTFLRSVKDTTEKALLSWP
Method in brief: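 Murine mastocytoma P815 stably transfected cells were used: P815-mIDO1 clone 6 for mouse IDO1 and P815B-hIDO1 clone 6 for human IDO1. Cells with inhibitor were incubated at 37 °C until under 50% of tryptophan was consumed, as tracked in control wells by pDMAB absorbance at 480 nm. Supernatant was TCA-precipitated, and tryptophan and kynurenine were quantified by C18 HPLC. Values are the mean of ≥2 independent assays.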

[4] = molecular target: T1, Indoleamine 2,3-dioxygenase 1; details: at 1 mM
Target sequence in this assay (P14902 whole entry, looked up): as the sequence (P14902 whole entry) above

[5] = molecular target: Tryptophan 2,3-dioxygenase (Mus musculus, UniProt P48776); test: Inhibition of mouse TDO in P815 clone 12 cells by HPLC analysis; type: cell-based
Chain of Tryptophan 2,3-dioxygenase (Mus musculus, UniProt P48776) (P48776 whole entry): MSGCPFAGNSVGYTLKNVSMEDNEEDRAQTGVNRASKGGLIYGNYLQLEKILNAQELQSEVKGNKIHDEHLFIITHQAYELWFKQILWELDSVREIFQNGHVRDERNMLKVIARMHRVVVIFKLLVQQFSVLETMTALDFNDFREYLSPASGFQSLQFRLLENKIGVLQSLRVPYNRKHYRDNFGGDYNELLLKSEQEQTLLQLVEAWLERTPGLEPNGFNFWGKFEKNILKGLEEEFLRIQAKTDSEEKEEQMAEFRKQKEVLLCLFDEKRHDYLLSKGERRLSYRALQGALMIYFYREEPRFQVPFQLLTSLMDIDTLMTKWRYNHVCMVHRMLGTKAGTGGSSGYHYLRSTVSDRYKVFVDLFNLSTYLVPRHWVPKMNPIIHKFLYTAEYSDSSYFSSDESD

HepG2 = test: Cytotoxicity against human HepG2 cells after 24 hrs by MTS-PMS assay; type: functional; details: HepG2, 24 h, read-out: LD50 (the source's name)
Method in brief: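 Hep G2 cells (2 × 10⁴ per well) in IMDM with 10% FCS exposed to compound titrated 0.001–100 μM for 24 h at 37 °C; living cells counted by MTS/PMS assay; LD₅₀ reported as mean of at least two independent assays with standard deviation.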

[6] = molecular target: Tryptophan 2,3-dioxygenase (Homo sapiens, UniProt P48775); test: Inhibition of human TDO transfected in mouse P815B clone 19 cells by HPLC analysis; type: cell-based
Chain of Tryptophan 2,3-dioxygenase (Homo sapiens, UniProt P48775) (P48775 whole entry): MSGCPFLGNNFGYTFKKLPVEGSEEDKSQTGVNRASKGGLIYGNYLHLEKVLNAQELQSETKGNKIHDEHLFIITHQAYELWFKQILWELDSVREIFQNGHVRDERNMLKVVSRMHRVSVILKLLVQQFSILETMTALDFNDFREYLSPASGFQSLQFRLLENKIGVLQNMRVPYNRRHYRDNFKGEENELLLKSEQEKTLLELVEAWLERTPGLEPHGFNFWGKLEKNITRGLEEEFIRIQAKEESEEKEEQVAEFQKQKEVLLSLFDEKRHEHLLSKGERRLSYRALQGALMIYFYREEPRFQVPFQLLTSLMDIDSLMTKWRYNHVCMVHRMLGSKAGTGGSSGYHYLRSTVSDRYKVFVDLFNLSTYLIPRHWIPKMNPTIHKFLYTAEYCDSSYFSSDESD

[7] = Dissociation constant, pKa of the compound at pH 11 to 12 by spectrophotometric analysis; type: physicochemical
[8] = molecular target: T1, Indoleamine 2,3-dioxygenase 1; test: Inhibition of human recombinant N-terminal His-tagged IDO1 (Ala2 to Gly403) overexpressed in Escherichia coli BL21 at pH 6.5 after 60 mins by HPLC analysis
Target sequence in this assay (P14902 whole entry): as the sequence (P14902 whole entry) above

Row | Structure (SMILES) | pKa (physchem) | IC50 [1] [µM] | inhibition [2] | IC50 [3] [µM] | inhibition [4] | IC50 [5] [µM] | CC50 (HepG2) [µM] | IC50 [6] [µM] | pKa [7] | IC50 [8] [µM]
1 | COc1ccccc1-c1c[nH]nn1 | 8.99 | > 100 | Active | 20 | inactive | > 100 | > 100 | > 100 |  | 
2 | c1ccc(-c2cnn[nH]2)cc1 | 8.62 |  | Active | 0.18 |  | > 100 | > 100 | > 100 | 0.4 | 
3 | c1c[nH]nn1 | 9.26 |  |  |  |  |  |  |  | 1.17 | 
4 | c1ccc(-c2c[nH]cn2)cc1 | 13.4 |  |  |  |  |  |  |  | 6.1 | 
5 | Fc1cc(-c2c[nH]nn2)ccn1 | 7.59 | 7 | Active | 0.12 |  | > 100 | > 100 | > 100 |  | 7.4
6 | Fc1cccc(-c2c[nH]nn2)c1 | 8.38 | > 100 | Active | 1.1 |  | > 100 | > 100 | > 100 |  | 47
7 | c1nc[nH]n1 [1,2,4-TRIAZOLE] | 10.3 |  |  |  |  |  |  |  | 2.19 | 
8 | c1ccc(-c2nc[nH]n2)cc1 | 9.29 |  |  |  | inactive |  |  |  | 2.05 | 
